Assays:
[1] = Chemical stability in presence of 80% (v/v) human serum assessed as intact compound remaining after 8 hrs by PAGE; assay type: physicochemical; conditions: read-out: Stability
In short: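 Aptamer incubated in 80% v/v human serum at 37 °C for 8 h; intact full-length aptamer remaining quantified.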

[2] = Chemical stability in presence of snake venom phosphodiesterase 1 assessed as oligonucleotide degradation after 120 mins by PAGE; assay type: physicochemical; conditions: 2 h
[3] = target: Prothrombin (Homo sapiens, UniProt P00734); assay: Binding affinity to human thrombin after 30 mins by non-equilibrium capillary electrophoresis
In short: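 Capillary electrophoresis of aptamer–thrombin mixtures: aptamer 1 nM with thrombin 4 nM in 20 mM Tris-HCl (1 mM MgCl2) pH 7.4 sample buffer; running buffer 100 mM sodium borate pH 8.35; separation +12 kV, injection 0.5 psi × 7.8 s. Kd derived from binding saturation curves over varied thrombin concentrations.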

Structure (SMILES)	remaining at 8 h [1] [%]	Stability [2]	Kd [3] [nM]
C=C1NC(=O)C(C)=CN1[C@H]1C[C@H](OP(=O)(O)OC[C@H]2O[C@@H](n3cnc4c(=O)[nH]c(N)nc43)[C@H](O)[C@@H]2OP(=O)(O)OC[C@H]2O[C@@H](n3cnc4c(N)ncnc43)[C@H](O)[C@@H]2OP(=O)(O)OC[C@H]2O[C@@H](n3ccc(N)nc3=O)[C@H](O)[C@@H]2OP(=O)(O)OC[C@H]2O[C@@H](n3cc(C)c(=O)[nH]c3=O)C[C@@H]2OP(=O)(O)OC[C@@]23CNO[C@@H]([C@H](n4cc(C)c(=O)[nH]c4=O)O2)[C@@H]3O)[C@@H](COP(=O)(O)O[C@H]2[C@@H](O)[C@H](n3cnc4c(=O)[nH]c(N)nc43)O[C@@H]2COP(=O)(O)O[C@H]2[C@@H](O)[C@H](n3cnc4c(=O)[nH]c(N)nc43)O[C@@H]2COP(=O)(O)O[C@H]2[C@@H](O)[C@H](n3cnc4c(=O)[nH]c(N)nc43)O[C@@H]2COP(=O)(O)O[C@H]2[C@@H](O)[C@H](n3cnc4c(=O)[nH]c(N)nc43)O[C@@H]2COP(=O)(O)O[C@H]2C[C@H](n3cc(C)c(=O)[nH]c3=O)O[C@@H]2COP(=O)(O)O[C@H]2C[C@H](n3cc(C)c(=O)[nH]c3=O)O[C@@H]2COP(=O)(O)O[C@H]2[C@@H](O)[C@H](n3cnc4c(=O)[nH]c(N)nc43)O[C@@H]2COP(=O)(O)O[C@H]2[C@@H](O)[C@H](n3cnc4c(=O)[nH]c(N)nc43)O[C@@H]2COP(=O)(O)O[C@H]2[C@@H](O)[C@H](n3cnc4c(N)ncnc43)O[C@@H]2COP(=O)(O)O[C@H]2[C@@H](O)[C@H](n3ccc(N)nc3=O)O[C@@H]2COP(=O)(O)O[C@H]2[C@@H](O)[C@H](n3cnc4c(=O)[nH]c(N)nc43)O[C@@H]2COP(=O)(O)O[C@H]2[C@@H](O)[C@H](n3cnc4c(=O)[nH]c(N)nc43)O[C@@H]2COP(=O)(O)O[C@H]2[C@@H](O)[C@H](n3cnc4c(=O)[nH]c(N)nc43)O[C@@H]2COP(=O)(O)O[C@H]2[C@@H](O)[C@H](n3cnc4c(N)ncnc43)O[C@@H]2COP(=O)(O)O[C@H]2C[C@H](n3cc(C)c(=O)[nH]c3=O)O[C@@H]2COP(=O)(O)O[C@H]2[C@@H](O)[C@H](n3cnc4c(=O)[nH]c(N)nc43)O[C@@H]2COP(=O)(O)O[C@H]2[C@@H](O)[C@H](n3cnc4c(=O)[nH]c(N)nc43)O[C@@H]2COP(=O)(O)O[C@H]2C[C@H](n3cc(C)c(=O)[nH]c3=O)O[C@@H]2COP(=O)(O)O[C@H]2[C@@H](O)[C@H](n3cnc4c(=O)[nH]c(N)nc43)O[C@@H]2COP(=O)(O)O[C@H]2[C@@H](O)[C@H](n3ccc(N)nc3=O)O[C@@H]2COP(=O)(O)O[C@H]2[C@@H](O)[C@H](n3ccc(N)nc3=O)O[C@@H]2COP(=O)(O)O[C@H]2C[C@H](n3cc(C)c(=O)[nH]c3=O)O[C@@H]2COP(=O)(O)O[C@H]2[C@@H](O)[C@H](n3cnc4c(=O)[nH]c(N)nc43)O[C@@H]2COP(=O)(O)O[C@H]2[C@@H](O)[C@H](n3cnc4c(N)ncnc43)O[C@@H]2COc2ccc3c(c2)Oc2cc(O)ccc2C32OC(=O)c3ccccc32)O1 (stereo partly specified)	20	Stable	0.21
C=C1NC(=O)C(C)=CN1[C@H]1C[C@H](OP(=O)(O)OC[C@H]2O[C@@H](n3cnc4c(=O)[nH]c(N)nc43)[C@H](O)[C@@H]2OP(=O)(O)OC[C@H]2O[C@@H](n3cnc4c(N)ncnc43)[C@H](O)[C@@H]2OP(=O)(O)OC[C@H]2O[C@@H](n3ccc(N)nc3=O)[C@H](O)[C@@H]2OP(=O)(O)OC[C@H]2O[C@@H](n3cc(C)c(=O)[nH]c3=O)C[C@@H]2OP(=O)(O)OC[C@]23O[C@@H](n4cc(C)c(=O)[nH]c4=O)[C@H](OCOC2c2ccccc2)[C@@H]3O)[C@@H](COP(=O)(O)O[C@H]2[C@@H](O)[C@H](n3cnc4c(=O)[nH]c(N)nc43)O[C@@H]2COP(=O)(O)O[C@H]2[C@@H](O)[C@H](n3cnc4c(=O)[nH]c(N)nc43)O[C@@H]2COP(=O)(O)O[C@H]2[C@@H](O)[C@H](n3cnc4c(=O)[nH]c(N)nc43)O[C@@H]2COP(=O)(O)O[C@H]2[C@@H](O)[C@H](n3cnc4c(=O)[nH]c(N)nc43)O[C@@H]2COP(=O)(O)O[C@H]2C[C@H](n3cc(C)c(=O)[nH]c3=O)O[C@@H]2COP(=O)(O)O[C@H]2C[C@H](n3cc(C)c(=O)[nH]c3=O)O[C@@H]2COP(=O)(O)O[C@H]2[C@@H](O)[C@H](n3cnc4c(=O)[nH]c(N)nc43)O[C@@H]2COP(=O)(O)O[C@H]2[C@@H](O)[C@H](n3cnc4c(=O)[nH]c(N)nc43)O[C@@H]2COP(=O)(O)O[C@H]2[C@@H](O)[C@H](n3cnc4c(N)ncnc43)O[C@@H]2COP(=O)(O)O[C@H]2[C@@H](O)[C@H](n3ccc(N)nc3=O)O[C@@H]2COP(=O)(O)O[C@H]2[C@@H](O)[C@H](n3cnc4c(=O)[nH]c(N)nc43)O[C@@H]2COP(=O)(O)O[C@H]2[C@@H](O)[C@H](n3cnc4c(=O)[nH]c(N)nc43)O[C@@H]2COP(=O)(O)O[C@H]2[C@@H](O)[C@H](n3cnc4c(=O)[nH]c(N)nc43)O[C@@H]2COP(=O)(O)O[C@H]2[C@@H](O)[C@H](n3cnc4c(N)ncnc43)O[C@@H]2COP(=O)(O)O[C@H]2C[C@H](n3cc(C)c(=O)[nH]c3=O)O[C@@H]2COP(=O)(O)O[C@H]2[C@@H](O)[C@H](n3cnc4c(=O)[nH]c(N)nc43)O[C@@H]2COP(=O)(O)O[C@H]2[C@@H](O)[C@H](n3cnc4c(=O)[nH]c(N)nc43)O[C@@H]2COP(=O)(O)O[C@H]2C[C@H](n3cc(C)c(=O)[nH]c3=O)O[C@@H]2COP(=O)(O)O[C@H]2[C@@H](O)[C@H](n3cnc4c(=O)[nH]c(N)nc43)O[C@@H]2COP(=O)(O)O[C@H]2[C@@H](O)[C@H](n3ccc(N)nc3=O)O[C@@H]2COP(=O)(O)O[C@H]2[C@@H](O)[C@H](n3ccc(N)nc3=O)O[C@@H]2COP(=O)(O)O[C@H]2C[C@H](n3cc(C)c(=O)[nH]c3=O)O[C@@H]2COP(=O)(O)O[C@H]2[C@@H](O)[C@H](n3cnc4c(=O)[nH]c(N)nc43)O[C@@H]2COP(=O)(O)O[C@H]2[C@@H](O)[C@H](n3cnc4c(N)ncnc43)O[C@@H]2COc2ccc3c(c2)Oc2cc(O)ccc2C32OC(=O)c3ccccc32)O1 (stereo partly specified)	20	Stable	0.28

— ChEMBL document CHEMBL1155379, “Effect of 3'-end capping of aptamer with various 2',4'-bridged nucleotides: Enzymatic post-modification toward a practical use of polyclonal aptamers” (Bioorg Med Chem Lett, 2010)
